ChEMBL document CHEMBL3861961, “Effects of Functional Groups and Sugar Composition of Quercetin Derivatives on Their Radical Scavenging Properties” (J Nat Prod, 2016)
Calls of active or inactive are those of the source. The rule behind the calls is not given here.

How the values were obtained:
[1] = Antioxidant activity assessed as DPPH free radical scavenging activity at 5 uM after 15 to 60 mins in presence of CuSO4.5H2O; type: functional
In short: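 Samples (0.2 mM in MeOH) mixed 1:1 by volume with CuSO4·5H2O (0.4 mM in MeOH), held 1.5 h at room temperature. DPPH step: 74 μM DPPH final in H2O/MeOH (5/3), sample 5 μM final. Mixture left standing, then absorbance read at 545 nm after 15, 30 and 60 min. Wells without compound were negative controls. At least triplicate.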

[2] = Antioxidant activity assessed as DPPH free radical scavenging activity by measuring remaining DPPH at 5 uM after 15 to 60 mins relative to trolox; type: functional
In short: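 DPPH 74 μM final in H2O/MeOH (5/3), mixed vigorously with sample (0.1 mM stock in MeOH; 5 μM final) and left standing. Absorbance at 545 nm read at 15, 30 and 60 min. Wells without compound served as negative controls. At least three replicates per compound and control.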

[3] = Antioxidant activity assessed as DPPH free radical scavenging activity by measuring decrease in signal intensity at 0.015 mmol measured after 30 mins in presence of 3-Omethylquercetin by 13C-NMR spectroscopy

SMILES	Activity [1]	Activity [2] [%]	Activity [3]
O=c1c(O[C@@H]2O[C@H](CO)[C@H](O)[C@H](O)[C@H]2O)c(-c2ccc(O)c(O)c2)oc2cc(O)cc(O)c12	Active	< 70	–
O=c1c(O[C@@H]2O[C@H](CO)[C@@H](O)[C@H](O)[C@H]2O)c(-c2ccc(O)c(O)c2)oc2cc(O)cc(O)c12	Active	< 70	–
COc1c(-c2ccc(O)c(O)c2)oc2cc(O)cc(O)c2c1=O	Active	< 70	–
O=C(OC[C@H]1O[C@@H](Oc2c(-c3ccc(O)c(O)c3)oc3cc(O)cc(O)c3c2=O)[C@H](O)[C@@H](O)[C@@H]1O)c1cc(O)c(O)c(O)c1	< 35%	–	–
COc1cc(-c2oc3cc(O)cc(O)c3c(=O)c2O[C@@H]2O[C@H](CO)[C@@H](O)[C@H](O)[C@H]2O)ccc1O	Active	–	–
O=C(O[C@H]1[C@H](Oc2c(-c3ccc(O)c(O)c3)oc3cc(O)cc(O)c3c2=O)O[C@H](CO)[C@@H](O)[C@@H]1O)c1cc(O)c(O)c(O)c1	< 35%	–	–
O=C(O[C@H]1[C@H](Oc2c(-c3ccc(O)c(O)c3)oc3cc(O)cc(O)c3c2=O)O[C@H](CO)[C@@H](O)[C@@H]1OC(=O)c1cc(O)c(O)c(O)c1)c1cc(O)c(O)c(O)c1	< 35%	–	–
O=c1c(O)c(-c2ccc(O)c(O)c2)oc2cc(O)cc(O)c12	Active	< 70	–
COC(=O)c1cc(O)c(O)c(O)c1	–	–	Active
COc1cc(-c2oc3cc(O)cc(O)c3c(=O)c2O[C@@H]2O[C@H](CO)[C@H](O)[C@H](O)[C@H]2O)ccc1O	Active	–	–
COc1cc(O)cc2oc(-c3ccc(O)c(O)c3)c(O[C@@H]3O[C@H](CO)[C@@H](O)[C@H](O)[C@H]3O)c(=O)c12	Active	< 70	–
O=C(O[C@@H]1[C@@H](O)[C@H](Oc2c(-c3ccc(O)c(O)c3)oc3cc(O)cc(O)c3c2=O)O[C@H](CO)[C@H]1O)c1cc(O)c(O)c(O)c1	< 35%	–	–
COc1ccc(-c2oc3cc(O)cc(O)c3c(=O)c2O)cc1O	Active	–	–
O=C(O[C@H]1[C@H](O)[C@@H](O)[C@H](Oc2c(-c3ccc(O)c(O)c3)oc3cc(O)cc(O)c3c2=O)O[C@@H]1CO)c1cc(O)c(O)c(O)c1	< 35%	–	–
COc1cc(O)cc2oc(-c3ccc(O)c(O)c3)c(O[C@@H]3O[C@H](CO)[C@H](O)[C@H](O)[C@H]3O)c(=O)c12	Active	< 70	–
COc1cc(-c2oc3cc(O)cc(O)c3c(=O)c2O)ccc1O	Active	–	–
COc1cc(O)cc2oc(-c3ccc(O)c(O)c3)c(O)c(=O)c12	Active	< 70	–
